Test results as given in ChEMBL document CHEMBL1135704, “Design, synthesis, and evaluation of novel 2-substituted 3-hydroxypyridin-4-ones: structure-activity investigation of metalloenzyme inhibition by iron chelators” (J Med Chem, 2002).

Assays:
[1] = Inhibitory activity against 5-lipoxygenase, by using soybean lipoxygenase spectrophotometric assay; set-up: concentration or dose not given beside the values; details: concentration not given here
Method in brief: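 Soybean lipoxygenase (10 000 units/mL stock in 0.2 M borate pH 9.0; final 500 units per 3.0 mL) preincubated 30 min at room temperature with chelator at 110 µM iron-binding equivalents or diluent; reaction started with linoleic acid in borate buffer. Linoleic hydroperoxide formation followed at 234 nm (ε 23600 M-1 cm-1); rate versus control gives % inhibition.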

[2] = Partition coefficient (logP); assay type: physicochemical; details: octanol/water
Method in brief: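 Distribution coefficient D7.4 between 1-octanol and 50 mM MOPS pH 7.4 (mutually saturated). Ligand in aqueous phase at 0.5–1.5 absorbance near 280 nm; octanol added in aliquots, aqueous UV absorbance monitored continuously to equilibrium after each. D = [(A0−A1)/A1]·(Vw/Vo) per addition.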

Rattus norvegicus [3] = assay: The compound was tested in vivo for Iron Mobilization efficacy in Fe-Ferritin Loaded Rat model; assay type: functional
Method in brief: (§1)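 One hour later chelator given orally at 450 µmol/kg (controls: equal volume water); individual metabolic cages, food returned 1 h post-dose. Killed 24 h after labelling; liver and GI tract with contents and feces gamma-counted. Mean ± SD, n = 5.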

Rattus norvegicus [4] = species: Rattus norvegicus; assay: The compound was tested for % iron mobilization in Fe-Ferritin Loaded Rat model; assay type: functional; method in brief: as §1

## CCCc1c(O)c(=O)cc(C)n1C
[1]
  inhibition: 30%
[2]
  logP: 0.4

## CCc1c(O)c(=O)ccn1C
[1]
  inhibition: 48.5%
[2]
  logP: -0.21

## COCc1c(O)c(=O)cc(C)n1C
[1]
  inhibition: 14.8%
[2]
  logP: -0.41

## Cc1cc(=O)c(O)c(CNC(=O)C(C)C)n1C
[1]
  inhibition: 21%
[2]
  logP: -0.35

## CCn1ccc(=O)c(O)c1C
[1]
  inhibition: 58.4%

## CCCCc1c(O)c(=O)cc(C)n1C
[1]
  inhibition: 29.6%
[2]
  logP: 0.9

## CCCCCn1ccc(=O)c(O)c1C
[1]
  inhibition: 90%

## CC(=O)NCCC(=O)NCc1c(O)c(=O)cc(C)n1C
Rattus norvegicus [3]
  Efficacy: 5.9%
[1]
  inhibition: 3.8%
Rattus norvegicus [4]
  Mobilization: 9.7%
[2]
  logP: -1.7

## Cn1ccc(=O)c(O)c1
[1]
  inhibition: 59.4%
[2]
  logP: -0.6

## CCCCCCn1ccc(=O)c(O)c1C
[1]
  inhibition: 93.2%

## Cc1c(O)c(=O)ccn1C [DEFERIPRONE]
Rattus norvegicus [3]
  Efficacy: 9.5%
[1]
  inhibition: 39.4%
Rattus norvegicus [4]
  Mobilization: 13.4%

## CCC(=O)NCc1c(O)c(=O)cc(C)n1C
[1]
  inhibition: 13.5%
[2]
  logP: -0.72

## CC(=O)NCc1c(O)c(=O)cc(C)n1C
[1]
  inhibition: 18.5%

## CCCCn1ccc(=O)c(O)c1C
[1]
  inhibition: 80%

## CCCCCCCCn1ccc(=O)c(O)c1C
[1]
  inhibition: 98.7%

## CCCNC(=O)CCC(=O)NCc1c(O)c(=O)cc(C)n1C
Rattus norvegicus [3]
  Efficacy: 19.4%
[1]
  inhibition: 2.1%
Rattus norvegicus [4]
  Mobilization: 23.3%
[2]
  logP: -0.701
